According to ChEMBL document CHEMBL1140232, “Surprising alteration of antibacterial activity of 5"-modified neomycin against resistant bacteria” (2008):
≈ marks a conversion by molar mass, not a printed value.

What was measured:
Enterococcus faecalis [1] = experiment: Antibacterial activity against vancomycin-susceptible and aminoglycosides-resistant Enterococcus faecalis ATCC 29212 after 12 to 18 hrs; format: functional
In short: (§1)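 Broth microdilution MIC. Culture diluted with broth to an absorbance of 0.08–0.1 at 625 nm. 100 μL of this was diluted into 10 mL broth and dispensed into 96-well plates. Each well received 50 μL inoculum plus 50 μL of a 2-fold compound dilution series. Plates were incubated at 35°C for 12–18 h. MIC is the lowest concentration that inhibits growth, from at least three repeats.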

Escherichia coli [2] = experiment: Antibacterial activity against Escherichia coli TG1 pSF815 plasmid encoded for AAC(6')/APH(2') after 12 to 18 hrs; format: functional
In short: (§2)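 Broth microdilution. Bacterial suspension adjusted with broth to absorbance 0.08–0.1 at 625 nm, diluted further in broth, and mixed in wells with 2-fold serial dilutions of compound. Plates incubated at 35°C for 12–18 h. MIC is the lowest concentration inhibiting growth; each determination repeated at least three times.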

Enterococcus [3] = experiment: Activity of Enterococcus APH(3')-3a
Klebsiella pneumoniae [4] = experiment: Antibacterial activity against multidrug-resistant Klebsiella pneumoniae ATCC 700603 isolate after 12 to 18 hrs; format: functional; in short: as §1
Klebsiella pneumoniae [5] = experiment: Antibacterial activity against ampicillin-resistant and aminoglycosides-susceptible Klebsiella pneumoniae ATCC 13883 after 12 to 18 hrs; format: functional; in short: as §1
Escherichia coli [6] = experiment: Antibacterial activity against aminoglycoside-susceptible Escherichia coli ATCC 25922 after 12 to 18 hrs; format: functional; in short: as §2
Enterococcus [7] = experiment: Ratio of kcat to Km of Enterococcus APH(3')-3a
Escherichia coli [8] = experiment: Antibacterial activity against Escherichia coli TG1 pET28a plasmid encoded for APH(3')-3a after 12 to 18 hrs; format: functional; in short: as §2
Staphylococcus aureus [9] = experiment: Antibacterial activity against methicillin-resistant Staphylococcus aureus ATCC 33591 after 12 to 18 hrs; format: functional; in short: as §1
Escherichia coli [10] = experiment: Antibacterial activity against Escherichia coli TG1 pTZ19U-3 plasmid encoded for APH(3')-1 after 12 to 18 hrs; format: functional; in short: as §2
Staphylococcus aureus [11] = experiment: Antibacterial activity against aminoglycoside-susceptible Staphylococcus aureus ATCC 25923 after 12 to 18 hrs; format: functional; in short: as §2
Pseudomonas aeruginosa = experiment: Antibacterial activity against aminoglycosides-resistant Pseudomonas aeruginosa ATCC 27853 expressing APH(3')-2b after 12 to 18 hrs; format: functional; in short: as §1
Enterococcus faecalis [12] = experiment: Antibacterial activity against vancomycin-resistant Enterococcus faecalis ATCC 51299 expressing vanB, ant(6)-1, aac(6')-aph(2') resistant gene after 12 to 18 hrs; format: functional; in short: as §1
Escherichia coli [13] = experiment: Antibacterial activity against aminoglycoside-susceptible Escherichia coli TG1 after 12 to 18 hrs; format: functional; in short: as §2

| Compound | MIC (Enterococcus faecalis [1]) [µg/mL] | MIC (Escherichia coli [2]) [µg/mL] | Km (Enterococcus [3]) [µM] | Vmax (Enterococcus [3]) [µmol/min/mg] | kcat (Enterococcus [3]) [s⁻¹] | MIC (Klebsiella pneumoniae [4]) [µg/mL] | MIC (Klebsiella pneumoniae [5]) [µg/mL] | MIC (Escherichia coli [6]) [µg/mL] | kcat/Km (Enterococcus [7]) [×10⁴ /M/s] | MIC (Escherichia coli [8]) [µg/mL] | MIC (Staphylococcus aureus [9]) [µg/mL] | MIC (Escherichia coli [10]) [µg/mL] | MIC (Staphylococcus aureus [11]) [µg/mL] | MIC (Pseudomonas aeruginosa) [µg/mL] | MIC (Enterococcus faecalis [12]) [µg/mL] | MIC (Escherichia coli [13]) [µg/mL] |
| --- | --- | --- | --- | --- | --- | --- | --- | --- | --- | --- | --- | --- | --- | --- | --- | --- |
| CCCCCCCCCCCCCCCC(=O)NC[C@H]1O[C@@H](O[C@@H]2[C@@H](O)[C@H](N)C[C@H](N)[C@H]2O[C@H]2O[C@H](CN)[C@@H](O)[C@H](O)[C@H]2N)[C@H](O)[C@@H]1O[C@H]1O[C@@H](CN)[C@@H](O)[C@H](O)[C@H]1N | 2 (≈ 2.35 µM) | 16 (≈ 18.8 µM) | 58 | 0.85 | 0.42 | 16 (≈ 18.8 µM) | 8 (≈ 9.39 µM) | 4 (≈ 4.69 µM) | 0.72 | 1 (≈ 1.17 µM) | 2 (≈ 2.35 µM) | 8 (≈ 9.39 µM) | 2 (≈ 2.35 µM) | 4 (≈ 4.69 µM) | 4 (≈ 4.69 µM) | 2 (≈ 2.35 µM) |
| CCCCCCCCCCCCCCCCCC(=O)NC[C@H]1O[C@@H](O[C@@H]2[C@@H](O)[C@H](N)C[C@H](N)[C@H]2O[C@H]2O[C@H](CN)[C@@H](O)[C@H](O)[C@H]2N)[C@H](O)[C@@H]1O[C@H]1O[C@@H](CN)[C@@H](O)[C@H](O)[C@H]1N | 4 (≈ 4.54 µM) | 32 (≈ 36.4 µM) | 60 | 0.84 | 0.42 | 32 (≈ 36.4 µM) | 8 (≈ 9.09 µM) | 4 (≈ 4.54 µM) | 0.7 | 2 (≈ 2.27 µM) | 4 (≈ 4.54 µM) | 8 (≈ 9.09 µM) | 4 (≈ 4.54 µM) | 8 (≈ 9.09 µM) | 8 (≈ 9.09 µM) | 2 (≈ 2.27 µM) |
